STEP inh = STEP phosphatase inhibitors, primary screen, biochemical, fluorescence intensity, uHTS; recombinant STEP, OMFP fluorogenic substrate; inhibition, % at 20 µM; 360,000 compounds, 0.25% hits;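 active = inhibition at 20 µM, scaled per plate between control wells, above about 37%, limit read from the data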;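 also: 0% = DMSO with enzyme and substrate and 100% = substrate only without enzyme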
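Assay system: isolated STEP enzyme. Buffer or medium: pH 6.0 Bis-Tris with DTT and Tween 20. Also added: fluorogenic phosphatase substrate OMFP at 25 µM final. Dosing: 20 µM, 1% DMSO. Timing: 20 min reaction, room temperature, in the dark. Measured by: fluorescence intensity, excitation 480 nm, emission 540 nm. Evaluation: normalized % inhibition.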
DNMT1 inh = human DNMT1 methyltransferase inhibitors, primary screen, biochemical, molecular beacon, fluorescence, HinP1I cleavage, uHTS. 360,000 compounds, 0.83% hits. AID 588458, 2011. DNA (cytosine-5)-methyltransferase 1 (Homo sapiens), P26358. inhibition (reported as % activation of signal), % at 10 µM; in the data active = inhibition above about 50%
Scp1 inh = Scp-1 phosphatase inhibitors, primary screen, biochemical, colorimetric, uHTS. inhibition, % at 20 µM. 340,000 compounds, 0.88% hits. AID 493091, 2011. Recombinant Scp1, phosphopeptide, malachite green phosphate absorbance. Carboxy-terminal domain RNA polymerase II polypeptide A small phosphatase 1 (Homo …;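 active = inhibition above about 50% at 20 µM, limit read from the data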;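 also: plate controls were DMSO wells with enzyme for no effect and wells lacking enzyme for full effect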
Target sequence (Q9GZU7 76-261 limits assumed): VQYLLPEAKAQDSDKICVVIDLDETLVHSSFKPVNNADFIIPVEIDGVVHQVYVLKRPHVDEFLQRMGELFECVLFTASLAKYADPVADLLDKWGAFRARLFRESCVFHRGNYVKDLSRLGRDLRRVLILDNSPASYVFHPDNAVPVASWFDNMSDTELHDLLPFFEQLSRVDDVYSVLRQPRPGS
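Material – SCP-1 phosphatase catalytic domain, residues 76-261 · Buffer or medium – Acidic Tris acetate buffer with magnesium and detergent · Also added – Phospho 17-mer peptide substrate · Compound – single 20 µM dose, 1% DMSO · Times – 45 min room-temperature reaction, 5 min colour, 30 min stabiliser · Technique – Phosphate-binding colour reagent, absorbance read at 630 nm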
LMPTP block = LMPTP phosphatase inhibitors, primary screen, biochemical, fluorescence intensity, uHTS; Low molecular weight phosphotyrosine protein phosphatase (Homo sapiens), P24666; recombinant LMPTP-A, OMFP fluorogenic substrate; inhibition, % at 20 µM; 360,000 compounds, 0.22% hits;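 active = compounds that cut the enzyme signal by at least half of the control window in the single-dose screen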;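 also: plate controls were DMSO wells with enzyme plus substrate for no effect and substrate without enzyme for full effect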
Target sequence (P24666 whole entry, looked up): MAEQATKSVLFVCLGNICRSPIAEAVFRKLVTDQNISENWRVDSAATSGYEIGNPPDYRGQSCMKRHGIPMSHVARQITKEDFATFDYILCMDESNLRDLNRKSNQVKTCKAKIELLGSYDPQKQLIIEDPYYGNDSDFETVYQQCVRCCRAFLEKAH
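Test system – LMPTP-A phosphatase enzyme · Quantity – 0.625 nM LMPTP-A final · Reagent – OMFP substrate, 400 µM final · Dosing – one test concentration per compound, 20 µM, with 3% DMSO overall · Timing – 50 min enzyme reaction at room temperature, protected from light · Detection – fluorescence intensity · Controls – substrate-only low control, DMSO enzyme-plus-substrate high control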
SUMO1 PPI mod = modulators of SUMO1 protein-protein interactions, primary screen, biochemical, uHTS; 360,000 compounds, 0.33% hits; Small ubiquitin-related modifier 1 (Homo sapiens), P63165; inhibition, % at 20 µM; SUMO1 binding to a labelled peptide, TR-FRET, 1 h; in the data active = inhibition above about 37%
Target sequence (P63165 whole entry, looked up): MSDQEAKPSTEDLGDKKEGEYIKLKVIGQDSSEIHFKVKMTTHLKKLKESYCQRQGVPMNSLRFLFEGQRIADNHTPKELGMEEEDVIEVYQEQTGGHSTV
Active calls of the source: *. Most compounds without a hit are left out; they make up all but 1.7% or so of the library.

For O=C(CCN1C(=O)/C(=C/C=C/c2ccccc2)SC1=S)Nc1ccccn1 the results were STEP inh -1, DNMT1 inh 9, Scp1 inh -1, LMPTP block 1 and SUMO1 PPI mod -8.
Screening O=C1CSC(c2ccc([N+](=O)[O-])cc2)N1c1ccccc1 (stereo not drawn) returned STEP inh 0, DNMT1 inh 2, Scp1 inh -3, LMPTP block 0 and SUMO1 PPI mod -27.
For O=C(NC1CCCC1)c1cnn2c(C(F)(F)F)cc(-c3ccc4c(c3)OCO4)nc12 the results were STEP inh -1, DNMT1 inh 51*, Scp1 inh -5, LMPTP block 2 and SUMO1 PPI mod -2.
`COc1ccc(CN(C)CCCn2ccc(N)nc2=O)cc1OC` gave STEP inh 0, DNMT1 inh 2, LMPTP block -3 and SUMO1 PPI mod 3.
For COc1ccc(C(=O)N2CCCCC2c2cc(C(=O)NCc3cccnc3)no2)cc1 (stereo not drawn) the results were STEP inh -2, DNMT1 inh -1, LMPTP block 0 and SUMO1 PPI mod -2.
For CCOc1ccccc1-c1ccc(C(=O)NCc2ccc(Cl)cc2)o1 the results were LMPTP block 6 and SUMO1 PPI mod 2.
`COc1cc(/C=C2/C(=O)NN(c3ccc(Cl)cc3)C2=O)cc(Br)c1O` gave STEP inh 83*, DNMT1 inh 48, Scp1 inh 35, LMPTP block 65* and SUMO1 PPI mod 75*.
CS/C(=N\S(=O)(=O)c1cccs1)Nc1ccc(F)cc1 was read as STEP inh 0, DNMT1 inh 3, Scp1 inh -2, LMPTP block -1 and SUMO1 PPI mod 1.
Screening COc1ccc(N2CCN(Cc3cc(=O)oc4cc5c(cc34)CCCC5)CC2)cc1 returned STEP inh -1, DNMT1 inh 56*, Scp1 inh -5, LMPTP block 1 and SUMO1 PPI mod -4.
Screening O=C(Nc1ccccc1Oc1ccccc1)C1=COCCO1 returned STEP inh 0, DNMT1 inh -1, Scp1 inh -8, LMPTP block -4 and SUMO1 PPI mod 0.
COc1ccc(-c2nnc(Nc3ccc(S(=O)(=O)Nc4nccs4)cc3)c3ccccc23)cc1 was read as STEP inh 0, DNMT1 inh -5, Scp1 inh 1, LMPTP block 0 and SUMO1 PPI mod 44*.
For COc1ccc(Cl)cc1C(=O)Nn1cnnc1 the results were STEP inh -3, DNMT1 inh 1, Scp1 inh -5, LMPTP block -1 and SUMO1 PPI mod 0.
Screening COC(=O)/C(=C\Nc1ccc(Cl)cc1Cl)NC(=O)c1ccc(OC)cc1 returned STEP inh 2, DNMT1 inh -1, Scp1 inh -10, LMPTP block 3 and SUMO1 PPI mod 40*.
`Cc1nc2ccc(S(=O)(=O)NCC(=O)NCCN3CCCCCC3)cc2s1` gave STEP inh 5, DNMT1 inh 2, Scp1 inh 3, LMPTP block 12 and SUMO1 PPI mod 46*.
Screening O=C(NCCCNC(=O)c1ccc(F)cc1)c1ccc(F)cc1 returned STEP inh 0, DNMT1 inh -1, Scp1 inh -2, LMPTP block -1 and SUMO1 PPI mod 2.
For CC1CC(=O)c2c(cc3c(-c4c(O)cc(O)c5c(O)c6c(cc45)OC(C)CC6=O)c(O)cc(O)c3c2O)O1 (stereo not drawn) the results were STEP inh 6, DNMT1 inh 81*, Scp1 inh 15, LMPTP block 49 and SUMO1 PPI mod 64*.
C=CC#CC[N+]1(CC#Cc2ccccc2)CCOCC1 was read as STEP inh 5, DNMT1 inh -30, Scp1 inh 9, LMPTP block 52* and SUMO1 PPI mod 37*.
Screening CC(=O)Nc1ccc2nc3c(=O)n(C)c(=O)n(C)c3nc2c1 returned STEP inh 2, DNMT1 inh -1, Scp1 inh 84*, LMPTP block 1 and SUMO1 PPI mod 9.
For COc1cccc(NS(=O)(=O)c2ccc3c(c2)N(C(C)=O)CCO3)c1 the results were STEP inh -2, DNMT1 inh 1, Scp1 inh 3, LMPTP block -1 and SUMO1 PPI mod -4.
Screening CS(=O)(=O)c1ccc(S(=O)(=O)N2CCC(CO)(CCCc3ccccc3)CC2)cc1 returned STEP inh 0, DNMT1 inh 2, Scp1 inh -8, LMPTP block 0 and SUMO1 PPI mod 0.
Screening O=C(O)c1ccccc1N=Nc1c(O)[nH]c2ccc([N+](=O)[O-])cc12 returned STEP inh 46*, DNMT1 inh 17, Scp1 inh 81*, LMPTP block 21 and SUMO1 PPI mod 111*.
`COc1ccc(-c2c(C(C)=O)c(C)nc3sc4c(c23)NC(c2ccccc2)NC4=O)cc1` (stereo not drawn) gave STEP inh 2, DNMT1 inh 6, Scp1 inh -7, LMPTP block -2 and SUMO1 PPI mod 40*.
`COC1=CC(=O)c2nc(Cl)ccc2C1=O` gave STEP inh -2, DNMT1 inh 85*, LMPTP block -1 and SUMO1 PPI mod 45*.
`CC(C)(C)c1ccc(S(=O)(=O)/N=C2\C=C(NS(=O)(=O)c3ccccc3)C(=O)c3ccccc32)cc1` gave STEP inh -1, DNMT1 inh -29, Scp1 inh -15, LMPTP block 3 and SUMO1 PPI mod -4.
For CC(C)(C)c1ccc(CSc2ccc(S(=O)(=O)N3CCOCC3)cn2)cc1 the results were STEP inh 4, DNMT1 inh 2, Scp1 inh -11, LMPTP block 4 and SUMO1 PPI mod 0.
For COc1ccc([C@H]2CC(=O)C=C(c3c(C)cc(C)cc3C)C2)cc1 the results were STEP inh 4, DNMT1 inh 3, Scp1 inh -7, LMPTP block 2 and SUMO1 PPI mod 9.
CC(C)(C)N1C(=O)Cc2c1nc(N)c1c(N)nc(N3CCCCC3CO)c(C#N)c21 (stereo not drawn) was read as STEP inh 12, DNMT1 inh 6, Scp1 inh 9, LMPTP block 28 and SUMO1 PPI mod 50*.

Bioassay records: PubChem, Sanford-Burnham Center for Chemical Genomics
